An excerpt weighted towards active compounds, which were near 4.6% of everything screened.
PolyA inh: inhibitors of polyadenylation in S. cerevisiae; S. cerevisiae SKY197-pL101 polyadenylation reporter, beta-gal luminescence; efflux-impaired pdr1/pdr3 knockout yeast; score 100 = 6 SD above DMSO; activity score, % at 12 µM; actives 0.02% (n = 300,000);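 active = lowest replicate activity score at least 50, where 100 means six control SD above control mean; inconclusive = lowest score under 50 but half or more replicates reach 50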;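 note: yeast exposed to compound for 9 h at 30 °C; higher score means more reporter readthrough which indicates perturbed polyadenylation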
NALP3 yeast inh: NALP3 inhibition in yeast. Yeast reconstituted NLRP3/ASC/caspase-1, beta-gal luminescence, 24 h. inhibition, % at 10 µM. actives 0.39% (n = 330,000). AID 2825;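 active = inhibition of 50% or more; inactive = inhibition below 50%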;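 note: plate controls were induced DMSO wells for no effect and uninduced yeast grown without galactose for full effect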
ALR inh: blocks human ALR sulfhydryl oxidase activity; AID 485317; purified ALR, DTT oxidation, H2O2 HRP-luminol luminescence; P55789; actives 3.8% (n = 290,000); inhibition, % (concentration not given with the values);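 active = mean replicate inhibition above about 79%, with every replicate also reaching it, limit read from the data; inconclusive = only one of the two criteria met; inactive = mean below limit and not every replicate reaching it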
NALP1 inh: blocks the NALP1 inflammasome reconstituted in yeast; inhibition, % at 10 µM; actives 0.61% (n = 280,000); S. cerevisiae NALP1/ASC/caspase-1 growth, X-gal OD620, 72 h; in the data active = inhibition mostly above about 24%, no sharp cut-off; inactive = mostly below about 32%
Pemphigus Ab inh: human desmoglein-3 autoantibody binding inhibition; DSG3-coupled beads, scFv-anti-DSG3-GFP binding, flow cytometry; active compounds read low; binding (percent of control), % at 10 µM; P32926; actives 0.48% (n = 310,000);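 active = binding more than 3 SD below its plate's average and above zero; inconclusive = below that plate limit but binding exactly zero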;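 note: hits lower antibody fragment binding to DSG3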
Target sequence (P32926 whole entry, looked up, the tested form may be a part): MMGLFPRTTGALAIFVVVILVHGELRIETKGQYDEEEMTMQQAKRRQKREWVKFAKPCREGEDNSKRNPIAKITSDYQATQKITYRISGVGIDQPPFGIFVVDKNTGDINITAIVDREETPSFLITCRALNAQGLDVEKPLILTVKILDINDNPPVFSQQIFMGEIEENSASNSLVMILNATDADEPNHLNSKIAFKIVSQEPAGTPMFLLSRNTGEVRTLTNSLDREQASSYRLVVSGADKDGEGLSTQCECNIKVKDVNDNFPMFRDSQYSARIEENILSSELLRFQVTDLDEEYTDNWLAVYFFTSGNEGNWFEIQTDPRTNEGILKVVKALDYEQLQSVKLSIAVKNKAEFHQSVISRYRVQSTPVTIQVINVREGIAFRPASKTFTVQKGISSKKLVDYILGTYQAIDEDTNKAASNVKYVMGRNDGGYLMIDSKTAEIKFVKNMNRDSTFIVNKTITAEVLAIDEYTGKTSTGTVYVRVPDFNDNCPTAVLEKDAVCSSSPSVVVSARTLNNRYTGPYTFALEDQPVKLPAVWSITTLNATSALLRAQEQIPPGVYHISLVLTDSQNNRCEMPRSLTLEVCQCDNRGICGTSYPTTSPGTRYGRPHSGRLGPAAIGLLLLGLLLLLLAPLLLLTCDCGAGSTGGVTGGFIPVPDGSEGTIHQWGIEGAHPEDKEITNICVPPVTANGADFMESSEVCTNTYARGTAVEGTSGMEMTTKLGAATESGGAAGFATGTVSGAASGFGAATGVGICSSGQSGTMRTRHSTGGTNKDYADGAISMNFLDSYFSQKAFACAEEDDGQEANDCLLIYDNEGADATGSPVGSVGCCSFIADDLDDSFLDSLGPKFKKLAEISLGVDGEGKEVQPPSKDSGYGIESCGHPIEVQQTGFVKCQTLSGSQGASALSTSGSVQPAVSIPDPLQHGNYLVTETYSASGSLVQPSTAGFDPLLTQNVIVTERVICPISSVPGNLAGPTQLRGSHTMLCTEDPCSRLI
Arr AP2 block: inhibitors of human beta-arrestin and AP2 interaction. FITC-arrestin peptide / GST-AP2 beads, flow cytometry; AP2 beta2 appendage carries R879A mutation. inhibition, % at 10 µM. actives 0.31% (n = 340,000). AID 504490;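 active = inhibition above a set limit, near 3 SD of compounds lacking own fluorescence, cut at about 54% in these data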;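 note: plate controls were DMSO wells for no effect and 5 µM unlabelled arrestin peptide for full effect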
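Material – AP2 appendage R879A on GSH beads · Buffer or medium – PBS with 0.05% Tween 20 and 0.1% BSA · Probe or stimulus – fluorescein-tagged arrestin peptide at 50 nM final · Incubation – compound with beads 12 min RT, then probe 1 h RT · Detection – high-throughput flow cytometry of beads, ex 488, em 535 nm · Evaluation – percent response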
Active calls of the source: *; ? = inconclusive; . = no result given.

SMILES	PolyA inh	NALP3 yeast inh	ALR inh	NALP1 inh	Pemphigus Ab inh	Arr AP2 block
S=c1[nH]nc(-c2ccco2)n1/N=C/c1ccccn1	9	14	98*	-20	.	.
COc1ccc(/C=N/NC(=O)c2cccc([N+](=O)[O-])c2)cc1O	-14	6	68	0	104	-10
COc1cccc(N2C(=O)C3C(C2=O)C3(c2ccccc2)c2ccccc2)c1 (configuration not stated)	-17	4	-4	32*	101	-3
Cc1cc(N2CCOCC2)nc(N)n1	4	3	.	-4	113	-30
Cn1c(Nc2ccc(F)cc2)nc2ccccc21	-15	21	62	20	105	-4
COC(=O)C(Sc1ccc(Cl)cc1)C1SC(=S)N(Cc2ccccc2)C1=O (configuration not stated)	.	.	.	.	106	.
CC1CCCCC1NC(=O)C1CCN(S(=O)(=O)c2ccc3c(c2)CCC(=O)N3)CC1 (configuration not stated)	0	10	66	32*	109	-2
COC(=O)C1CSC(C(=O)OC)N1C(=O)Nc1ccccc1 (configuration not stated)	-19	7	.	21	126	7
COc1ccccc1OCC(=O)Nn1c(=S)[nH]c2ncccc2c1=O	14	13	91*	24	118	7
CCOC(=O)c1c(NC(=S)NC(C)=O)sc(C)c1C	-5	24	38	22	71*	-5
COc1ccc(C(C[N+](=O)[O-])c2c(C)cc3ccccn23)c(OC)c1 (configuration not stated)	-2	32	4	15	90	9
O=P(O)(CCc1ccccn1)CN1CCOCC1	6	5	-9	39*	100	7
Cc1cccc2nc(CNC(=O)C3CCC(=O)N(Cc4ccccc4F)C3)cn12 (configuration not stated)	-11	19	4	-1	100	8
CCc1ccc(CNC(=O)C2CCCN(S(=O)(=O)N(CC)c3ccccc3)C2)cc1 (configuration not stated)	-16	8	-8	9	100	0
Nc1[nH][nH]c(=O)c1N=Nc1ccccc1	.	.	.	.	91	-9
O=C(O)c1ccccc1C(=O)Nc1ccc(Oc2ccccc2)cc1	0	29	94*	16	100	-2
Cc1ccc2nc(-c3ccc(NS(C)(=O)=O)cc3)cc(-c3ccccc3)c2c1	-10	22	-4	17	102	19
Cc1cc(C)cc(NC(=O)COC(=O)COc2ccc(N(C)S(=O)(=O)c3cccs3)cc2)c1	.	8	9	.	96	-3
COCCNC(=S)N1CCc2cc(OC)c(OC)cc2C1c1cccs1 (configuration not stated)	4	-6	64	24*	102	5
O=S1(=O)CC2N=C(N(Cc3ccc(F)cc3Cl)c3ccccc3F)SC2C1 (configuration not stated)	0	3	98*	22	96	1
O=c1cc(CN2CCN(Cc3ccccc3)CC2)c2ccc(O)c(O)c2o1	6	26	100*	2	?	35
Cc1ccc(S(=O)(=O)Nc2ccccc2F)cc1C(=O)NCc1ccco1	.	6	.	.	103	-15
Cc1ccc(-c2ccc(=O)n(CC(=O)NCCN(CC(C)C)CC(C)C)n2)cc1	10	3	-2	13	103	10
Cc1cc(C)nc(Nc2ccc(N3CCOCC3)cc2)n1	5	14	99*	-7	96	-6
Cc1noc(C)c1NC(=O)Nc1ccc2c(c1)C(=O)N([C@H](C)CO)C[C@H](C)[C@@H](CN(C)S(=O)(=O)c1ccc(Cl)cc1)OCCCC[C@@H](C)O2	.	.	.	.	100	.
SMILES	PolyA inh	NALP3 yeast inh	ALR inh	NALP1 inh	Pemphigus Ab inh	Arr AP2 block
O=C(Nc1cc(S(=O)(=O)N2CCCCC2)ccc1Cl)c1ccncc1	.	28	1	.	102	34
COc1cccc(Nc2nc3ccccc3n3nnnc23)c1	-18	-6	97*	-2	104	-5
COc1cc(/C=N/NC(=O)c2ccncc2)ccc1O	?	-19	99*	4	133	-6
Cc1cc(=O)[nH]c(SCC(=O)Nc2ccc(C(=O)O)cc2)n1	14	3	99*	8	108	10
C/C(=N\NC(=O)Cc1ccc(Cl)cc1)c1ccc(F)cc1	-9	13	-16	6	108	-17
CC[n+]1c(/C=C/N(C)c2ccccc2)n(-c2ccccc2)c2ccc(-c3nc4ccccc4s3)cc21	-29	39	-78	46*	169	-13
CC(C)CC1(C)NC(=O)N(Cc2cc([N+](=O)[O-])cc3c2OCOC3)C1=O (configuration not stated)	-11	-8	-5	23*	92	20
CCN(CC)c1ccc(NC(=O)CN2CCN(CC(=O)Nc3ccccc3F)CC2)cc1	5	20	99*	11	109	-1
COc1ccc(NC(=O)C2CCCCN2N)cc1OC (configuration not stated)	-4	-9	-13	8	?	10
C[C@H]1CN([C@@H](C)CO)C(=O)c2cc(C#CC3CCCC3)cnc2O[C@H]1CN(C)C(=O)Cc1ccccn1	.	.	.	.	111	.
O=C(CCNC(=O)c1ccccc1Cl)NCCC1=CCCCC1	29	14	.	.	106	6
COC(=O)/C(=N/Nc1ccccc1C)N1CCCc2ccccc21	4	8	98*	23	100	3
COC(=O)C1CSC(C(=O)OC)N1C(=O)CN1CCN(c2ccccc2)CC1 (configuration not stated)	.	7	91*	1	115	13
CCOc1ccc(OCCC(=O)OCC(=O)N2CCN(S(=O)(=O)c3ccc(Cl)cc3)CC2)cc1	20	11	26	2	100	-7
CCOC(=O)N1CCN(C(=O)CSCc2nc(-c3ccccc3F)oc2C)CC1	4	8	100*	-2	102	11
Cc1ccc(Nc2ccc(C(=O)O)cc2N)cc1	-14	10	99*	0	.	.
CN1CCN(CC(=O)NN(Cc2ccccc2)c2ccccc2)CC1	4	5	9	.	77*	-6
O=C(Nc1nccs1)c1cnc2sccn2c1=O	.	.	.	.	99	.
Cc1cc(NC(=O)c2ccccc2O)nc(C)n1	6	10	-1	18	101	13
O=C(COC(=O)Cc1ccc(S(=O)(=O)N2CCOCC2)s1)NCCc1ccccc1	?	-4	-15	-12	100	1
COc1ccc(C(=O)N2CCCC(Nc3ccc(F)cc3)C2)cc1F (configuration not stated)	4	9	65	12	101	27
CCCCn1c(-c2nn(C)c(C)c2Cl)n[nH]c1=S	11	12	48	5	102	15
CCOC(=O)N1CCC(NC(=O)c2cc(S(=O)(=O)N3CCOCC3)ccc2F)CC1	-1	0	2	2	97	3
CCOC(=O)C1C(C(=O)OC)=C(C(=O)OC)c2ccccc2N1S(=O)(=O)C(F)(F)F (configuration not stated)	.	.	.	.	101	-6
CCN1CCN(c2cc(C)c3cc(NC(=O)CCC(=O)N4CCN(c5ccccc5)CC4)ccc3n2)CC1	5	23	91*	-5	99	19
